In test [1] the test system is Enterococcus faecium. Description: Antibacterial activity against vancomycin-resistant Enterococcus faecium SR-7917 clinical isolate after 20 hrs by two fold microdilution broth method. Type of test: functional. The conditions noted are these: SR7917, 20 h. The essentials: (§1)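 NCCLS broth microdilution in cation-adjusted Mueller-Hinton broth. Serial 2-fold compound dilutions, inoculum 5×10⁴ CFU per well in 0.1 mL. Plates incubated at 35 °C for 20 h, then MIC (μg/mL) scored. Strains are clinical isolates from Japanese hospitals: MRSA SR3637, VanA E. faecalis SR7914, VanA E. faecium SR7917.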
(Dilution methods test growth across graded concentrations, often in twofold steps.)

Test [2] relates to Staphylococcus aureus. The test can be described thus: Antibacterial activity against methicillin-sensitive Staphylococcus aureus ATCC 29213 after 20 hrs by two fold microdilution broth method. It counts as functional. The conditions noted are these: ATCC 29213, 20 h. Summed up:
(§2)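 NCCLS-recommended broth microdilution in cation-adjusted Mueller-Hinton broth; serial 2-fold compound dilutions; each well inoculated with 5×10⁴ CFU in 0.1 mL; incubated 35 °C for 20 h, then MIC (μg/mL) scored.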

The test system of test [3] is Staphylococcus aureus. Description: Antibacterial activity against methicillin-resistant Staphylococcus aureus SR-3637 clinical isolate after 20 hrs by two fold microdilution broth method. The conditions noted are these: SR3637, 20 h. It counts as functional. The essentials:
as §1

Test [4] has as its target T1, Phospho-N-acetylmuramoyl-pentapeptide-transferase (Bacillus subtilis (strain 168), UniProt Q03521).
T1 sequence (Q03521 whole entry): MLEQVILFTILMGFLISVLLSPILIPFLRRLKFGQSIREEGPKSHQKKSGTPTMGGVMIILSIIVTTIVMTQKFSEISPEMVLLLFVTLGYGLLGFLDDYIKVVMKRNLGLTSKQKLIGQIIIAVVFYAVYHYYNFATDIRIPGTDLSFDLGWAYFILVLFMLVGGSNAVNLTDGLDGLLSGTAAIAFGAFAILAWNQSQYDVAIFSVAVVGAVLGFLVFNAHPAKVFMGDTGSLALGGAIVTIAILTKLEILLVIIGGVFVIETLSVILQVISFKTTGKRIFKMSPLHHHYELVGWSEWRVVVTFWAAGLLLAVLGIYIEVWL
The test can be described thus: Inhibition of Bacillus subtilis MraY after 30 mins using UDP-MurNAc-pentapeptide as substrate.

The subject of test [5] is Enterococcus faecalis. The test can be described thus: Antibacterial activity against vancomycin-resistant Enterococcus faecalis SR-7914 clinical isolate after 20 hrs by two fold microdilution broth method. Type of test: functional. The conditions noted are these: SR7914, 20 h. Summed up:
as §1

Test [6] has as its system Enterococcus faecalis. Description: Antibacterial activity against Enterococcus faecalis ATCC 29212 after 20 hrs by two fold microdilution broth method. It counts as functional. The conditions noted are these: ATCC 29212, 20 h. Summed up: as §2
The subject of test [7] is Enterococcus faecium. Description: Antibacterial activity against Enterococcus faecium ATCC 19434 after 20 hrs by two fold microdilution broth method. Type of test: functional. Particulars: ATCC 19434, 20 h. The essentials: as §2

In general, MIC refers to the lowest concentration that inhibits growth of the organism. A lower MIC goes with inhibition by little substance. In general, IC50 refers to the concentration needed to halve the response being measured.

On to `CCCCCCCCCCCCCCCC(=O)N1[C@H](C(=O)OC)[C@@H]([C@H]2O[C@@H](n3ccc(=O)[nH]c3=O)[C@H](O)[C@@H]2O)O[C@@H]1CCN.Cl`, for which the MIC against Enterococcus faecium [1] was 8 µg/mL; with Staphylococcus aureus [2], 8 µg/mL; with Staphylococcus aureus [3], 8 µg/mL; in the test with Enterococcus faecalis [5], 16 µg/mL; with Enterococcus faecalis [6], 8 µg/mL; against Enterococcus faecium [7] it was 4 µg/mL. For the same compound, the IC50 in test [4] was found to be 920 µM.

Turning to `CCCCCCCCCCCCCCCC(=O)N1[C@H](C(=O)OC)[C@@H]([C@H]2O[C@@H](n3ccc(=O)[nH]c3=O)[C@H](O)[C@@H]2O)O[C@@H]1CCCN.Cl`, the MIC came out at 4 µg/mL in the test with Enterococcus faecium [1]; 8 µg/mL against Staphylococcus aureus [2]; 8 µg/mL in the test with Staphylococcus aureus [3]; 16 µg/mL against Enterococcus faecalis [5]; 8 µg/mL in the test with Enterococcus faecalis [6]; 8 µg/mL in the test with Enterococcus faecium [7]. In test [4], this compound came in with an IC50 of 1200 µM.

The values are drawn from ChEMBL document CHEMBL1157746, “Function-oriented synthesis of simplified caprazamycins: discovery of oxazolidine-containing uridine derivatives as antibacterial agents against drug-resistant bacteria” (J Med Chem, 2010).
